Most compounds without a hit are left out; they make up all but 2.3% or so of the library.
TRPC4 agonist: activators of mouse TRPC4 channel; HEK293 TRPC4beta/mu-opioid, Fluo4 calcium fluorescence; hits give high values; Q9QUQ5; 0.49% of 310,000 active; B-score at 10 µM; AID 2237;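 active = B-score above 5 SD of library B-scores, and initial fluorescence ratio not above library mean plus 5 SD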;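 also: positive B-score marks a calcium rise read as TRPC4 activation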
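Technique: kinetic Fluo4 calcium fluorescence; Test system: TRPC4beta and mu-opioid receptor HEK293 stable cells; Measure: B-scored integrated calcium fluorescence ratio; Benchmarks: low control buffer alone, high control maximal DAMGO; Schedule: 45 min room-temperature Fluo4 loading, 110 s read.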
TRPC6 activator: mouse TRPC6 channel activation; HEK293-TRPC6 membrane potential dye fluorescence; hits give high values; Q61143; B-score at 10 µM; 0.13% of 310,000 active;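 active = B-score of the integrated fluorescence ratio above library mean plus 3 SD, and starting fluorescence ratio within library mean plus 5 SD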;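 also: higher score means more depolarization so channel activation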
TRPC4 PAM: allosteric potentiators of mouse TRPC4 channel; AID 2227; 0.42% of 310,000 active; B-score at 10 µM; Q9QUQ5; HEK293 TRPC4beta/mu-opioid, DAMGO EC20, Fluo-4 Ca2+ flux; hits give high values;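 active = B-score of calcium response area above 5 SD of library B-scores, with initial fluorescence ratio within 5 SD of library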;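 also: B-score of integrated fluorescence ratio over time as area under calcium response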
TRPC4 block: inhibitors of mouse TRPC4 channel | Q9QUQ5 | B-score at 10 µM | HEK293 TRPC4beta/mu-opioid, DAMGO-evoked Fluo4 calcium flux; hits give low values | 0.39% of 300,000 active | AID 2247;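 active = B-score over 3 SD under the library average, no early fluorescence shift, positive overall ratio signal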
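Assay system – HEK293 line stably carrying TRPC4beta and mu-opioid receptor · Doses – single dose · Detection – Fluo4 calcium-dye fluorescence, kinetic read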
TRPC6 inh: blocks the mouse TRPC6 cation channel. Q61143. HEK293-TRPC6, membrane potential dye, ACh-evoked depolarization; hits give low values. B-score at 10 µM. 1.1% of 310,000 active;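 active = B-score under library mean minus 3 SD, initial fluorescence not abnormally high, positive integrated signal ratio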;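 also: B-score derived from integrated fluorescence ratio over the kinetic read; more negative B-score means stronger inhibition of depolarization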
* marks the source's active call; other numbers are inactive results; i = inactive; . = not tested or not shown.

SMILES	TRPC4 agonist	TRPC6 activator	TRPC4 PAM	TRPC4 block	TRPC6 inh
CCN1CCN(c2ccc(S(=O)(=O)N3CCCCC3)cc2NC(=O)Cc2ccc(OC)cc2)CC1	63*	i	i	i	i
FC(F)(F)c1ccnc(N2CCN(Cc3cnc(-c4ccccc4)[nH]3)CC2)c1	i	i	i	-7*	i
COc1cc(NC(=S)NCCc2ccccc2)c(OC)cc1NC(=O)CC(C)C	i	i	i	-6*	i
CN(C)CCOc1ccc2ccccc2c1	i	i	16*	i	i
O=C(c1cc2cc(Br)cc(Br)c2oc1=O)N1CCCC1	i	i	17*	i	i
CC(=O)N1CCN(c2ccc(OC[C@H]3CO[C@](Cn4ccnc4)(c4ccc(Cl)cc4Cl)O3)cc2)CC1	52*	i	i	i	i
CN1CCN(CC(O)Cn2c3ccccc3c3ccccc32)CC1 (centres undefined)	i	i	i	i	i
CCOc1ccc(-n2cc(-c3ccccc3)c3c(N4CCOCC4)ncnc32)cc1	i	i	16*	i	i
Cc1ccc2ncccc2c1NC(=S)NC(=O)c1ccccc1	i	i	i	i	i
Cc1ccc(OCC(=O)Nc2ccon2)c([N+](=O)[O-])c1	i	i	i	i	i
S=C(NCC1CCCO1)c1ccc(Br)cc1 (centres undefined)	i	i	i	i	i
COc1ccc(C(c2c(O)ccc3ccccc23)N2CCOCC2)c(OC)c1 (centres undefined)	i	i	i	-6*	i
CCCOc1ccc(NC(=O)CC2C(=O)N(CC)C(=S)N2CCCN2CCN(Cc3ccccc3)CC2)cc1 (centres undefined)	i	i	10*	i	i
O=C(OCC(=O)N1CCN(c2ccccc2)CC1)c1ncc(Cl)c(Cl)c1Cl	i	i	i	i	i
N#Cc1ccc(/C=C/C(=O)c2ccco2)cc1	i	i	i	i	i
c1csc(-c2nc3ccccn3c2NC2CCCCC2)c1	i	i	i	i	i
Cc1ccccc1OCCCc1c(C)n[nH]c1C	i	i	i	.	i
O=C(CSC1=NS(=O)(=O)c2cc(F)ccc2N1)NCc1ccc(F)cc1	i	i	i	i	i
CCCCCCc1cc2cc(-c3nnc(-c4ccccc4O)o3)c(=O)oc2cc1O	i	i	25*	i	i
CN(C)c1ccc(CNCCC(Cc2ccccc2)c2ccco2)cc1 (centres undefined)	46*	i	i	i	i
N=c1oc2ccc(Br)cc2cc1C(=O)NCc1ccc(F)cc1	i	i	12*	i	i
O=C(N/C(=C\c1cccc(Br)c1)C(=O)N1CCOCC1)c1ccco1	i	i	i	i	i
CSc1ccc2nnc(-c3cccc(F)c3)n2n1	i	i	21*	i	i
OCCNCc1cc(Br)ccc1OCc1ccc(F)cc1	i	i	i	-6*	i
O=C(Nc1ccccc1Oc1cccnc1)C1CCCN(C/C=C/c2ccc(F)cc2)C1 (centres undefined)	i	i	i	i	i
SMILES	TRPC4 agonist	TRPC6 activator	TRPC4 PAM	TRPC4 block	TRPC6 inh
C=CCN(CC=C)CCOc1ccc2ccccc2c1	i	i	i	i	i
CCOC(=O)C1CCCN(C2CCN(Cc3nc(Cc4ccccc4)no3)CC2)C1 (centres undefined)	i	i	11*	i	i
COC(=O)C1=C(COc2ccccc2)NC(=O)NC1c1ccc(Cl)cc1 (centres undefined)	i	i	11*	i	i
CN(C)CCCCOc1cccc(Br)c1	i	i	20*	i	i
NS(=O)(=O)c1ccc(CCNCc2cc(Cl)ccc2OCc2ccccc2)cc1	i	i	i	i	i
NS(=O)(=O)c1ccc(Nc2nc(-c3ccc(O)cc3O)cs2)cc1	i	i	i	-6*	i
Cc1cc(NC(=O)CSCC(=O)OC(C)C(=O)c2cc(C)c(C)cc2C)no1 (centres undefined)	i	i	i	-6*	i
CC(C)=Cc1oc2ccc([N+](=O)[O-])cc2c1N1CCOCC1	i	i	i	i	i
CCOP(=O)(c1ccccc1)c1nc(-c2ccccc2Cl)oc1N1CCCCC1 (centres undefined)	i	i	17*	i	i
CCOC(=O)CSc1nc2c(sc(=S)n2-c2ccccc2OC)c(=O)n1Cc1ccco1	i	i	i	-5*	-5.7*
COc1ccc(C(=O)N2CCc3ccc(NC(=O)c4ccccn4)cc3C2)cc1F	i	i	i	i	i
Cc1cccc(N2CC(O)(c3cccs3)[N+]3=C2CCCC3)c1 (centres undefined)	i	i	i	i	i
CCc1ccc(-c2nc(CS(=O)CC(=O)NCCCN3CCC(C)CC3)c(C)o2)cc1 (centres undefined)	i	i	i	i	i
COc1ccccc1N(C(=O)c1snc(C(N)=O)c1N)C(C(=O)NCc1ccccc1)c1ccc(O)cc1 (centres undefined)	i	i	i	-8*	i
Clc1ccc(SCCCCN2CCOCC2)cc1	i	i	i	i	i
O=C(Cc1ccc(Br)cc1)NC1CCN(Cc2ccccc2)CC1	i	i	12*	i	i
C/C(=N\Nc1ccc(C(=O)O)cc1)c1ccc2c(c1)Nc1ccccc1S2	i	i	i	-6*	i
CS(=O)(=O)N(CC(=O)Nc1ccc2c(c1)OCCO2)Cc1ccc(Cl)cc1	i	i	i	i	i
COc1ccc(N2CCN(S(=O)(=O)CCNC(=O)COc3ccc(Cl)cc3)CC2)cc1	i	i	i	i	i
O=c1[nH]ncc(N2CCN(C(c3ccccc3)c3ccccc3)CC2)c1Cl	i	i	i	-9*	i
COc1ccc(S(=O)(=O)NNc2nc(C)cc(C)n2)cc1Br	i	i	i	i	i
Cc1cc(NC(=O)CCC(=O)N(Cc2ccco2)C2(C(=O)NC3CCCC3)CCC(C)CC2)no1 (centres undefined)	i	i	i	i	i

Screens (PubChem)
